Measured values: PMC3329872 (Bioorganic & medicinal chemistry letters, 2012)
Values joined by “and” are separate entries in the source; they are usually repeats but may differ in a detail not shown here. Equal entries are not always repeated. “Also recorded” adds a separate entry of the source. Where two headings read alike, the source gives them in different places.

Assays:
trypsin = target: T1, trypsin (Bos taurus, UniProt P00760); assay: Trypsin enzymatic inhibition assay; type: biochemical
T1 sequence (P00760 24-246): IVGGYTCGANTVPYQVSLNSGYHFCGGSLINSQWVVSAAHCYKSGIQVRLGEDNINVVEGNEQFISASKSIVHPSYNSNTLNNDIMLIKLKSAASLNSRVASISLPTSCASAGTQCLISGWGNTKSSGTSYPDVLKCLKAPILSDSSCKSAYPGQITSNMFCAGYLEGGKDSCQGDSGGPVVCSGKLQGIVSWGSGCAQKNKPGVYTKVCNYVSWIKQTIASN
Procedure, shortened: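 Chromogenic substrate level was chosen from the Km determination. Rate of absorbance change at 405 nm was recorded immediately after enzyme addition. Velocities at various inhibitor concentrations were fitted to a 4-parameter logistic equation.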

U87 glioma cells = assay: Cell death assay: lactate dehydrogenase; type: cell-based; details: LDH assay, human U87 glioma cells; concentration and time given in the cell
Procedure, shortened: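 U87 glioma cells plated at ten thousand per well and exposed to test compound for 24–48 h at 37°C, 5% CO2. Cell death read as cytosolic LDH released from dying cells, measured with a commercial LDH kit per the manufacturer's protocol.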

plasmin [1] = target: T2, plasmin (Homo sapiens, UniProt P00747); assay: Plasmin enzymatic inhibition assay; type: biochemical
[2] = test system: human malignant glioma cells; details: cited from earlier work
tPA = tPA (Homo sapiens, UniProt P00750); details: read-out: tPA IC50; cited from earlier work
plasmin [3] = target: T2, plasmin; details: read-out: plasmin IC50; cited from earlier work
[4] = read-out: Plasmin IC50, 22°C, pH 7.4, substrate tosyl-Gly-Pro-Lys-pNA

T2 sequence (P00747 581-810 limits assumed, species assumed): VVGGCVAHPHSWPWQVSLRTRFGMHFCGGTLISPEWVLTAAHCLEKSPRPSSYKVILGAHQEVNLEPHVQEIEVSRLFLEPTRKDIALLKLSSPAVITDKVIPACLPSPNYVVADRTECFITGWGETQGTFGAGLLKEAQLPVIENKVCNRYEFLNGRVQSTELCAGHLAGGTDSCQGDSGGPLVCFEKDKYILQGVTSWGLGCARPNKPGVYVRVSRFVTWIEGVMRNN
T2 sequence (P00747 97-580 partner limits assumed, species assumed): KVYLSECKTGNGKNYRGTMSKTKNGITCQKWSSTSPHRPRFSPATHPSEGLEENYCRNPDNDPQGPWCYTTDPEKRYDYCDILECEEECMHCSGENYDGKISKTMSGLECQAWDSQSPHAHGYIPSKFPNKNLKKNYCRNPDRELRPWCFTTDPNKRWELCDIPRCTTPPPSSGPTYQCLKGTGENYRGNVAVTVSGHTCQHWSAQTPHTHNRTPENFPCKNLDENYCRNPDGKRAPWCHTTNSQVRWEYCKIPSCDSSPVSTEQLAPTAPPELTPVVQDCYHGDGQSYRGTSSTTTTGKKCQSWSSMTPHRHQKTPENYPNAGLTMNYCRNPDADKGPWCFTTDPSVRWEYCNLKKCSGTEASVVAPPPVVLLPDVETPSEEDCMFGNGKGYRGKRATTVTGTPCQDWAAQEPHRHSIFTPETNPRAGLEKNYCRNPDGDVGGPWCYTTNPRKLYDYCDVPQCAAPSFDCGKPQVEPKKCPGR
tPA, sequence (P00750 36-562, species assumed): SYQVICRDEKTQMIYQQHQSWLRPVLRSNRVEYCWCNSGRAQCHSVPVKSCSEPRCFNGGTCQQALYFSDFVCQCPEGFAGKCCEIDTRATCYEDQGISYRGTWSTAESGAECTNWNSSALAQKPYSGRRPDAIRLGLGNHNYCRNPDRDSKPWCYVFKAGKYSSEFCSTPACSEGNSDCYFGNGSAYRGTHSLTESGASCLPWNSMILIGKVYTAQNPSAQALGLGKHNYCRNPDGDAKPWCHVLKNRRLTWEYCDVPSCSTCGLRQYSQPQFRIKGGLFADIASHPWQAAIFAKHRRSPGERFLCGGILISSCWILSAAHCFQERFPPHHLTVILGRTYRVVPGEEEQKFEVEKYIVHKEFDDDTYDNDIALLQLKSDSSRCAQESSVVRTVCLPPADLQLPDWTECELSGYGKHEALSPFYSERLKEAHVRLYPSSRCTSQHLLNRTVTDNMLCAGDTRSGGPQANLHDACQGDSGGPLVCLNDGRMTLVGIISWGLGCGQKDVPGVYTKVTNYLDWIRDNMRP

Compound | IC50 (trypsin) [µM] | IC50 (plasmin [1]; [4]) [µM] | IC50 (plasmin [1]) [µM] | Cytoxicity (U87 glioma cells) | concentration causing caspase-independent, non-apoptotic cell death [2] | IC50 (tPA) [µM] | IC50 (plasmin [3]) [µM]
N/C(=N\O)c1nc(Cl)c(NCC(=O)OCc2ccccc2)nc1N [Compound 7] | > 250 |  |  | Not cytotoxic |  |  | 
N/C(=N\O)c1ncc(NCC(=O)O)nc1N [Compound 8-H] | > 250 |  | 230 | Not cytotoxic |  |  | 
N/C(=N\O)c1nc(Cl)c(NCC(=O)O)nc1N [Compound 8] | > 250 |  |  | Not cytotoxic |  |  | 
N=C(N)c1nc(Cl)c(NCC(=O)OCc2ccccc2)nc1N [Compound 11] | > 250 |  |  | cytotoxic and 50% cytotoxic at 250μM by 72h |  |  | 
NC(=O)c1nc(Cl)c(NCC(=O)OCc2ccccc2)nc1N [Compound 12] | > 250 | > 150 |  | Not cytotoxic |  |  | 
NC(N)=NC(=O)c1nc(Cl)c(NCC(=O)OCc2ccccc2)nc1N [Compound 14] | > 250 |  |  | cytotoxic and 50% cytotoxic at 100μM by 24h |  |  | 

More lines, main results first:

IC50 (trypsin) [µM] | IC50 (plasmin [1]; [4]) [µM] | IC50 (plasmin [1]) [µM] | Compound | Cytoxicity (U87 glioma cells) | concentration causing caspase-independent, non-apoptotic cell death [2] | IC50 (tPA) [µM] | IC50 (plasmin [3]) [µM]
> 250 |  |  | NC(N)=NC(=O)c1ncc(NCC(=O)O)nc1N [Compound 1-H] | Not cytotoxic |  |  | 
> 250 |  |  | N=C(N)NC(=O)c1nc(Cl)c(NCC(=O)O)nc1N [Compound 1] | do not demonstrate glioma cytotoxicity; also recorded: Not cytotoxic |  |  | 
> 250 |  |  | N=C(N)c1ncc(NCC(=O)O)nc1N [Compound 2-H] | Not cytotoxic |  |  | 
> 250 | > 250 |  | N=C(N)c1nc(Cl)c(NCC(=O)O)nc1N [Compound 2] | do not demonstrate glioma cytotoxicity; also recorded: Not cytotoxic |  |  | 
> 250 |  |  | N=C(N)NC(=O)c1nc(Cl)c(N)nc1N [amiloride, 3,5 diamino-6-chloro-N-(diaminomethylene) pyrazinecarboximide] | 50% cytotoxic at 250μM by 24h | ~ 200 μM | > 1000 | > 1000
